# The list is not random: actives were taken first. Their share in the collection is about 4.6%.
# OX1R antag-1 – human HCRTR1 antagonism; CHO/OX1R cells, Fluo-8 calcium fluorescence, orexin A; inhibition, % at 5 µM; hit rate 0.43% among 330,000; AID 434989;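 active means inhibition above its plate's threshold, mean inhibition of all tested compounds on the plate plus 3 SD, cut at about 37% in these data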;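 further: 0% = orexin A challenge wells and 100% = SB-334867-A antagonist wells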
# CHO parental Ca – counter-screen: ATP calcium response change in parental CHO cells; parental CHO-K1, ATP-induced calcium, Fluo-8 fluorescence; inhibition, % at 5.6 µM; hit rate 0.63% among 330,000; AID 463079;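 active means inhibition above that plate's mean sample inhibition plus 3 SD, cut at about 26% in these data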;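 further: 0% = ATP-challenged DMSO wells and 100% = DMSO wells without ATP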
#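 Assay system: parental CHO cells; Read-out basis: percent inhibition of ATP-evoked calcium rise, normalized to controls; Benchmarks: ATP and no-ATP DMSO wells; Compound dosing: single nominal dose of 5.6 µM per compound; Signal: Fluo-8 calcium dye fluorescence; Also added: ATP as calcium-mobilizing challenge; Repeats: singlicate.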
# GPR7 antag – human neuropeptides B/W receptor 1 antagonism. P48145. GPR7-expressing cells, fluorescence antagonist assay. inhibition, % at 4.4 µM. hit rate 1.1% among 290,000. AID 1861; in the data active means inhibition above about 16%, passing the limit was not always enough;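 further: cells stimulated with the agonist NPW; 0% = agonist with vehicle and 100% = vehicle without agonist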
# Target sequence (P48145 whole entry, looked up): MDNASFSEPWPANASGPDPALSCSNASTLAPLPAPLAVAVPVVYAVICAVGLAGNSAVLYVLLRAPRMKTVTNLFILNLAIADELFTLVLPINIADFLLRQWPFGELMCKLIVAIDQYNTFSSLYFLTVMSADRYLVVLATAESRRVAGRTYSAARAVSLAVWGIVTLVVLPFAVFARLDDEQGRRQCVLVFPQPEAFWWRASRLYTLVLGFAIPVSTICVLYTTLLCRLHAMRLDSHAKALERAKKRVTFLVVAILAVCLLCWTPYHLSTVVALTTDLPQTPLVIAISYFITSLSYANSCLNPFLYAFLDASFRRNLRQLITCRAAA
# TAAR1 agonist – human TAAR1 agonism | AID 624467 | hit rate 0.99% among 360,000 | activation, % at 3 µM | CHO RD-HGA16 TAAR1, Fluo-8 calcium fluorescence; vehicle wells 0%, saturating PEA agonist 100%;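 active means activation above the mean activation of all test compounds in the run plus 3 SD, cut at about 38% in these data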
# Target sequence (Q96RJ0 whole entry, looked up): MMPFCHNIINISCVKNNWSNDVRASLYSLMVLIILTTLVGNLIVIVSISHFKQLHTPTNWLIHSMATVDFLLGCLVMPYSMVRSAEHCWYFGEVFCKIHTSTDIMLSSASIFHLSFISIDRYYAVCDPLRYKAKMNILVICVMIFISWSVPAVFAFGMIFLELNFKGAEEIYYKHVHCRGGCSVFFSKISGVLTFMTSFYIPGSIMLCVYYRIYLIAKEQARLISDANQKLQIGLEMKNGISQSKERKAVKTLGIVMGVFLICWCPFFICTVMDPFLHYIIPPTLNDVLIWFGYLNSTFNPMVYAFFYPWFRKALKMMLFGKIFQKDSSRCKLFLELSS
#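 Test system: RD-HGA16 (CHO) cells co-expressing Gα16 and hTAAR1 | Doses: Single dose, 3 µM | Schedule: 17-24 h seeding, 75 min 37 °C dye, 30 min RT | Evaluation: % activation from peak over basal fluorescence ratio, DMSO-to-PEA scaled | Technique: Kinetic Fluo-8 calcium fluorescence | Benchmarks: Low control DMSO, high control PEA (EC100)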
# OX1R antag-2 – blocks the human orexin 1 receptor; OX1R-expressing cells, FRET antagonist read-out; inhibition, % at 6.6 µM; hit rate 1.8% among 330,000; AID 485270; in the data active means inhibition mostly above about 38%, no sharp cut-off; inactive means mostly below about 40%;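 further: 0% = agonist challenge alone and 100% = reference antagonist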
# TAAR1 antagonist – antagonists of human TAAR1 | Q96RJ0 | CHO RD-HGA16 TAAR1, Fluo-8 calcium fluorescence, antagonist | inhibition, % at 3 µM | hit rate 1.5% among 360,000;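 active means inhibition above a per-plate cutoff, the mean inhibition of test compounds on that plate plus 3 SD, cut at about 49% in these data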;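 further: 0% = DMSO plus EC80 beta-PEA response and 100% = DMSO alone without agonist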
#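 Test system – hTAAR1-expressing CHO RD-HGA16 cells, Gα16-coupled · Also added – β-PEA at EC80 concentration, post-compound challenge · Compound – 3 µM, single point · Incubation – dye loading 75 min at 37 °C, then 30 min room temperature · Measured by – Fluo-8 intracellular calcium dye fluorescence, real-time kinetic reads · Benchmarks – vehicle and agonist controls · Replicates – singlicate, one well per test compound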
# OX1R Fluo8 conf – confirmation of human orexin 1 receptor antagonists; inhibition, % at 5 µM; shares compounds with OX1R antag-1; AID 492963; hit rate 38% among 1,100; CHO/OX1R cells, orexin A calcium Fluo-8 fluorescence; in the data active means inhibition above about 29%;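 further: 0% = agonist challenge alone and 100% = reference antagonist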
# CHO Ca triplic – counter-screen for OX1R antagonists: effect in parental CHO cells; shares compounds with OX1R antag-1; AID 492965; hit rate 9.3% among 1,100; parental CHO-K1, ATP-induced calcium, Fluo-8 fluorescence; inhibition, % at 5.6 µM;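 active means inhibition above a per-plate limit, the mean inhibition of that plate's test compounds plus 3 SD, cut at about 25% in these data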;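 further: 0% = ATP challenge with DMSO and 100% = DMSO without ATP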
# OX1R HTRF confirm – confirmation of human orexin 1 receptor antagonists, HTRF format. OX1R-expressing cells, HTRF antagonist assay. hit rate 49% among 1,800. inhibition, % at 6.6 µM. shares compounds with OX1R antag-2; in the data active means inhibition above about 55%;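 further: CHO cells expressing OX1R stimulated with orexin A at about EC80; 0% = agonist challenge alone and 100% = reference antagonist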
# CHO-K1 HTRF cnt – counter-screen: parental CHO-K1 HTRF response; shares compounds with OX1R antag-2; parental CHO-K1 cells, HTRF counterscreen; inhibition, % at 6.6 µM; hit rate 48% among 1,800; AID 493232; in the data active means inhibition above about 17%;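 further: 0% = agonist challenge with vehicle and 100% = vehicle alone without agonist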
# * hit, by the source's call; · = not tested or not shown.
SMILES,OX1R antag-1,CHO parental Ca,GPR7 antag,TAAR1 agonist,OX1R antag-2,TAAR1 antagonist,OX1R Fluo8 conf,CHO Ca triplic,OX1R HTRF confirm,CHO-K1 HTRF cnt
Cc1ccsc1C(=O)N1CCCC(N(C)Cc2ccccc2)C1 (centres undefined),38,-4,-9,0,4,-3,-5,-4,·,·
CCOc1ccccc1C(=O)NCCNC(=O)c1ccccc1OCC,65*,-5,·,3,80*,9,77*,-14,52,10
O=S1(=O)c2ccc(Br)cc2OCCC2CCCCN21 (centres undefined),·,·,·,1,·,-7,·,·,·,·
N#CC(C#N)=C1NC2(CCCCC2)Cc2ccccc21,-13,-8,-4,19,4,4,·,·,·,·
CCN(CC)C(=O)C1=C(C)N(Cc2ccc(OC)cc2)C(=O)C(CC(=O)NC2CCCC2)C1 (centres undefined),·,·,·,-2,·,5,·,·,·,·
CSCCC(C(=O)Nc1c(C)cccc1C)n1c(-c2cc(C)cs2)nc2ccccc21 (centres undefined),·,·,·,-2,·,-25,·,·,·,·
C=CCN1[C@@H](C)[C@H](c2ccccc2)Oc2cccc(N3CCCC3)c2S1(=O)=O,·,·,·,1,·,-37,·,·,·,·
COc1ccc(-c2csc(NC(=O)CS(=O)(=O)c3ccc(F)cc3)n2)cc1OC,28,14,·,14,76*,15,15,-2,25,4
Nc1nc(CSc2nnnn2-c2ccccc2)nc(N2CCCc3ccccc32)n1,65*,-7,3,11,83*,38,30*,0,44,-3
COC(=O)C1=C(C)NC2=C(C(=O)CCC2)C1c1cn(Cc2ccc(Br)cc2)nc1-c1ccccc1 (centres undefined),35,-4,-2,7,75*,9,1,-18,52,-17
O=C(Nc1ccc(CN2CCOCC2)cc1)c1ccc2ccccc2c1,-22,-13,3,6,1,11,·,·,·,·
O=C(Nc1cccc(F)c1)C1CCCN1S(=O)(=O)c1cccc2cccnc12 (centres undefined),27,-5,-9,0,71*,-28,31*,-5,89*,2
CN(CC(=O)Nc1ccc(Cl)c(C(F)(F)F)c1)C(=O)Cc1ccsc1,28,11,·,20,50*,40,-3,-19,29,-23
O=C(Nc1ccc2c(c1)OCCO2)C1CCCN1S(=O)(=O)c1cccc2cccnc12 (centres undefined),-18,-9,-14,2,16,1,·,·,·,·
CC(=O)Nc1ccc(NC(=O)C(C)OC(=O)COc2ccc(Nc3ccccc3)cc2)cc1 (centres undefined),41*,-10,·,15,31*,13,33*,-1,24,5
COc1ccc(CCNS(=O)(=O)CCNC(=O)c2ccccc2)cc1,-27,-22,·,20,2,19,·,·,·,·
CC(=O)c1ccc(OCCCC(=O)Nc2cc(Cl)ccc2-n2cncn2)cc1,-10,5,6,1,10,-24,·,·,·,·
COc1ccc(NC(=O)c2cc([N+](=O)[O-])ccc2O)cc1,33,15,-17,8,70*,-3,14,0,27,7
CC(C)C[C@H](NS(=O)(=O)c1ccc(F)cc1F)C(=O)N1CCC[C@H]1C(=O)NCc1ccccc1,·,·,·,0,·,1,·,·,·,·
Cc1ccc(/C=C2\SC(=S)N(CCC(=O)NNC(=O)c3cccnc3)C2=O)cc1,-7,-7,-7,12,28,34,·,·,·,·
COc1ccc2c(Cl)c(C(=O)N/N=C/c3c(C)[nH]c4ccccc34)sc2c1,41*,3,-1,0,65*,25,63*,1,93*,9
COc1ccc(C(CNC(=O)c2ccc(NS(=O)(=O)c3cccc([N+](=O)[O-])c3)cc2)N2CCOCC2)cc1 (centres undefined),-10,-12,-3,0,30,1,·,·,·,·
Cc1nc2cc(NC(=O)Nc3cccc4ccccc34)ccc2n1C,-20,-6,-11,9,7,2,·,·,·,·
NNC(=O)c1nc[nH]c1C(=O)Nc1ccccc1,25,-21,-18,3,51*,-16,8,17,23,3
O=C(COc1ccccc1F)Nc1cc(S(=O)(=O)Nc2cccc(Cl)c2)ccc1O,75*,-22,·,1,40*,8,42*,-13,61*,9
SMILES,OX1R antag-1,CHO parental Ca,GPR7 antag,TAAR1 agonist,OX1R antag-2,TAAR1 antagonist,OX1R Fluo8 conf,CHO Ca triplic,OX1R HTRF confirm,CHO-K1 HTRF cnt
CCN1CCC(O)(C(C(=O)O)c2ccccc2)CC1 (centres undefined),·,·,·,8,·,-4,·,·,·,·
Cn1c(=O)c(C(=O)NNC(=O)c2ccc(Br)cc2)c(O)c2ccccc21,27,19,-6,6,7,5,8,16,·,·
COc1ccc(N2CCc3c(C)nc4c(OC)cc(OC)cc4c32)cc1,-17,-10,2,2,53,-14,·,·,·,·
Cc1cc(-c2ccc(N3CCOCC3)cc2)nc2ccccc12,32,-11,2,10,91*,6,54*,-1,93*,12
COc1ccccc1C(=O)Nc1nnc(-c2ccco2)s1,55*,-31,-3,4,59*,11,12,-1,56*,6
CC(C)(O)C(=O)NN(C(=O)c1ccccc1)c1ccc2ccccc2c1,-33,-19,9,·,18,·,·,·,·,·
Cc1ccc2nsnc2c1S(=O)(=O)NCCc1c(C)[nH]c2ccc(F)cc12,70*,-6,1,2,78*,11,38*,-4,62*,5
COc1ccc(CCNC(=O)COc2ccc(-c3ccc(C)cc3)cc2)cc1OC,70*,-14,-11,-1,66*,25,24,-2,76*,9
CCN(CC)c1nc(N2CCOCC2)nc2ccccc12,-21,-13,1,-2,6,-13,·,·,·,·
Cc1cc(-n2c(=O)c(C#N)cc3c(=O)n4ccccc4nc32)no1,-17,-8,-6,1,128*,-7,·,·,46,75*
CCN(CC)S(=O)(=O)c1cc(NC(=O)CSCc2c(C)noc2C)ccc1C,46*,-10,·,3,74*,-3,36*,-22,80*,-13
CCn1c2ccccc2c2cc(NC(=O)CSc3nnc(-c4cccc(OC)c4)n3N)ccc21,47*,-18,-11,14,93*,10,47*,-15,91*,12
